For orientation: half-life means the time needed for the level to fall by half in the phase considered. Broadly, the EC50 is the concentration at which the effect is half-maximal. What is called pKa is the negative logarithm of the acid dissociation constant.

Data set [1] in a line: Chemical stability assessed as hydrolysis half life at 1.5 mg at pH 1.4 measured at 24 hrs interval for 12 days by 31P NMR analysis. The data set is classed as physicochemical. An outline of the steps:
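1.5 mg in 0.2 M HCl/KCl with D2O, pH adjusted to 1.4, kept at 37 °C. 31P NMR spectra, 500 scans each, were recorded about every 24 h for 12 days to obtain half-life.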

Data set [2] deals with Serum. As to the kind of experiment: Metabolic stability in human serum assessed as hydrolysis half life at 0.25 mM measured for 4 days by HPLC. Type of data set: ADME, cell-free. Conditions: 96 h, 250 µM. The method in brief: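 Human serum (healthy donors; clotted 12 h at 4 °C, spun 1500 × g, stored −80 °C) diluted with RPMI-1640, incubated with 0.25 mM nucleotide at 37 °C for 1–96 h. Stopped with HCl, neutralized with KOH, analysed by C18 HPLC (KH2PO4 pH 4.5/acetonitrile). t1/2 from peak-area change.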

The nature of data set [3]: Stability at 77 ug/ml after 30 mins by HPLC in presence of calf intestine alkaline phosphatase. Type of data set: ADME. Conditions: cattle, isolated protein, 0.5 h.
The target of data set [4] is P2Y purinoceptor 1 (Meleagris gallopavo, UniProt P49652). The experiment in a line: Agonist activity at turkey P2Y1 receptor expressed in human 1321N1 cells assessed as increase in intracellular calcium concentration by dual-excitation spectrofluorimetric analysis. The data set is classed as functional, cell-based. A general note: Calcium flux is commonly read through the fluorescence of an indicator in the cells.
Sequence of P2Y purinoceptor 1 (P49652 whole entry): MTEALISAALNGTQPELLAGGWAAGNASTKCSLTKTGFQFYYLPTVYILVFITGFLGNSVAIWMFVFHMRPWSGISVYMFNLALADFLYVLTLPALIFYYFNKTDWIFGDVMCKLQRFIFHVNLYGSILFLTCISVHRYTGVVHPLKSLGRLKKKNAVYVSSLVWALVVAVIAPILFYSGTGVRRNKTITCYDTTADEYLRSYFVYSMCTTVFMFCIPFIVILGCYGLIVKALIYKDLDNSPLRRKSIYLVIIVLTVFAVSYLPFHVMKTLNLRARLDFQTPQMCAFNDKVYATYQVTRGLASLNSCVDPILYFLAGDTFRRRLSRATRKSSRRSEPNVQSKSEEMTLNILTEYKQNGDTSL

Data set [5] in a line: Dissociation constant, pKa of the compound. The data set is classed as physicochemical.

Consider `CSc1nc(N)c2ncn([C@@H]3O[C@H](COP(=O)(O)OP(=O)(O)CP(=O)(O)O)[C@@H](O)[C@H]3O)c2n1`, for which the half-life in data set [1] was 65 h. The t1/2 in data set [2] worked out at 12.7 h. For the same molecule, the Stability entry in data set [3] is reported as “Stable”. Moreover, the EC50 in data set [4] worked out at 80 nM. The molecule also registered a pKa in data set [5] of 8.4.

Values taken from ChEMBL document CHEMBL1137702, “Identification of hydrolytically stable and selective P2Y(1) receptor agonists” (Eur J Med Chem, 2009).
